Key:
[1] = target: T1, Sigma intracellular receptor 2 (Rattus norvegicus, UniProt Q5U3Y7); experiment: Displacement of [3H]-DTG from sigma2 receptor in rat brain membranes after 120 mins in presence of (+)-pentazocine by radioligand binding assay; format: cell membranes
T1 sequence (Q5U3Y7 whole entry): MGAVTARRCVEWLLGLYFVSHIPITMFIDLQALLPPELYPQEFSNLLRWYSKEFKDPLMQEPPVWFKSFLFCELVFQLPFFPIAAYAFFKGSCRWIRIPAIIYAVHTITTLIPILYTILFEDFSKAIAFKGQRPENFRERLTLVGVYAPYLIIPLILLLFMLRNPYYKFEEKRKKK

[2] = target: Sigma non-opioid intracellular receptor 1 (Rattus norvegicus, UniProt Q9R0C9); experiment: Displacement of [3H](+)-pentazocine from sigma1 receptor in rat brain membranes after 120 mins by radioligand binding assay; format: cell membranes
Chain of Sigma non-opioid intracellular receptor 1 (Q9R0C9 whole entry): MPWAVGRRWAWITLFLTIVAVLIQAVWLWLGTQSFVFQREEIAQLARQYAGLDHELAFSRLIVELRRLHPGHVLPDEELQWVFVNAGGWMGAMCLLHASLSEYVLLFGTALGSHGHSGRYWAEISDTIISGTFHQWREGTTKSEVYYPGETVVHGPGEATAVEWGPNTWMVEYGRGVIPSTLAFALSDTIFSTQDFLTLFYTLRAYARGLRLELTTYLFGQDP

Rattus norvegicus [3] = organism: Rattus norvegicus; experiment: Selectivity ratio of Ki for sigma1 receptor in rat brain membranes to Ki for sigma2 receptor in rat brain membranes; format: cell membranes
D(2) dopamine receptor = D(2) dopamine receptor (Rattus norvegicus, UniProt P61169); experiment: Displacement of [3H](-)-sulpiride from dopamine D2 receptor in rat brain membranes after 120 mins by radioligand binding assay; format: cell membranes
Chain of D(2) dopamine receptor (P61169 whole entry): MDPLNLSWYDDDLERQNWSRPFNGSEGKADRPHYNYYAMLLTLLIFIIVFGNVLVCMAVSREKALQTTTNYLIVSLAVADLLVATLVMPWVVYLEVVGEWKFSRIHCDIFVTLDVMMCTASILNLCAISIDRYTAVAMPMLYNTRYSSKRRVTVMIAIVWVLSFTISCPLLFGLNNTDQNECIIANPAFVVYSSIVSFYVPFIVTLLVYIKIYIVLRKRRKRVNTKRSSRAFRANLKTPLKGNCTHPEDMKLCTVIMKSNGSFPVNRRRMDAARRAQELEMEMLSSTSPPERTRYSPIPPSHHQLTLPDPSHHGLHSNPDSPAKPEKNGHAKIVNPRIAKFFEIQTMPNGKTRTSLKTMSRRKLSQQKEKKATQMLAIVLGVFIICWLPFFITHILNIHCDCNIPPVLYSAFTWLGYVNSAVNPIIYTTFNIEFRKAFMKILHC

Rattus norvegicus [4] = organism: Rattus norvegicus; experiment: Selectivity ratio of Ki for 5-HT2 receptor in rat brain membranes to Ki for sigma2 receptor in rat brain membranes; format: cell membranes
[5] = Displacement of [3H]nisoxetine from norepinephrine transporter in rat cerebral cortex membranes after 120 mins by radioligand binding assay; format: cell membranes, Membrane
[6] = target: 5-hydroxytryptamine receptor 2A (Rattus norvegicus, UniProt P14842); experiment: Displacement of [3H]ketanserin from 5-HT2 receptor in rat brain membranes after 120 mins by radioligand binding assay; format: cell membranes
Chain of 5-hydroxytryptamine receptor 2A (P14842 whole entry): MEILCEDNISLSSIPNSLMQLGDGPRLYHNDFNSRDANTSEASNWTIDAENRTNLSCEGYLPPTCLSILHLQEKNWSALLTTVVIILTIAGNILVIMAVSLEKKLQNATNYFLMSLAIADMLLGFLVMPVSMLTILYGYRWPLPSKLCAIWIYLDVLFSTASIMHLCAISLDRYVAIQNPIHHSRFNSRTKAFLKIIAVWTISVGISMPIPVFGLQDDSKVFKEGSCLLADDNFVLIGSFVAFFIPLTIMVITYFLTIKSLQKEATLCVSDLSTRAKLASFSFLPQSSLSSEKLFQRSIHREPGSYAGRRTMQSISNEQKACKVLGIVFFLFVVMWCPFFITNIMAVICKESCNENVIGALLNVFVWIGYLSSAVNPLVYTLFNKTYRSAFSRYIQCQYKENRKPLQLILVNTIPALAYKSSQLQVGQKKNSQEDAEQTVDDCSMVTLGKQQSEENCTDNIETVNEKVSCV
In short: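 5-HT2 site in rat brain (minus cerebellum) membranes labeled with 2 nM [3H]ketanserin; 1 µM mianserin nonspecific. Glass-fiber filtration, Ki by Cheng-Prusoff; triplicate, mean ± SEM.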

[7] = target: Sodium-dependent serotonin transporter (Rattus norvegicus, UniProt P31652); experiment: Displacement of [3H]paroxetine from serotonin transporter in rat brainstem membranes after 120 mins by radioligand binding assay; format: cell membranes
Chain of Sodium-dependent serotonin transporter (P31652 whole entry): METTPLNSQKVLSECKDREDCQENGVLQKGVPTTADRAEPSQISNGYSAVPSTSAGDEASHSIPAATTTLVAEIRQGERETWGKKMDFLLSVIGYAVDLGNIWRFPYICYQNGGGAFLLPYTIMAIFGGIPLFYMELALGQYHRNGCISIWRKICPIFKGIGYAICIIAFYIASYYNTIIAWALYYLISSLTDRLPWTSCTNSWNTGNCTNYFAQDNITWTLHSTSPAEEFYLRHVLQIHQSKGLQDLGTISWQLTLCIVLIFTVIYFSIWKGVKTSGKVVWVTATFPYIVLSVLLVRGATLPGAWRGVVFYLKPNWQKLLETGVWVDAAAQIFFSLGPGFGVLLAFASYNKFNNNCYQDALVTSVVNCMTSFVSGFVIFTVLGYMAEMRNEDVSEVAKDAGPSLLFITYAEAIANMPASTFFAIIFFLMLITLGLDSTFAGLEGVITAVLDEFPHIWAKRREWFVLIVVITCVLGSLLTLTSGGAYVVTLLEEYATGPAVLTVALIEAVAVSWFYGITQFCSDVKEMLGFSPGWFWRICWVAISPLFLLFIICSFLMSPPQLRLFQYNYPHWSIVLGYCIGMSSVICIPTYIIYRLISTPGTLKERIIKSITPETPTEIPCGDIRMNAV
In short: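 Rat brainstem membranes, 0.2 nM [3H]paroxetine; nonspecific with 1.5 µM imipramine. Ice-cold buffer stop, glass-fiber filtration, Cheng-Prusoff Ki; triplicate, mean ± SEM.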

Mus musculus = experiment: Anticonvulsant activity in ip dosed Swiss Webster mouse assessed as reduction in cocaine-induced convulsion pretreated for 15 mins followed by cocaine-challenge and measured for 30 mins; format: functional, organism-based
Glutamate NMDA receptor = experiment: Displacement of [3H]TCP from NMDA receptor in rat brain membranes after 120 mins by radioligand binding assay; format: cell membranes
In short: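 PCP site of NMDA receptor in rat brain minus cerebellum membranes, 5 nM [3H]TCP; nonspecific with 10 µM cyclazocine.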

Opioid receptor = Opioid receptor (Rattus norvegicus, UniProt P33533+P34975+P33535); experiment: Displacement of [3H]bremazocine from opioid receptor in rat brain membranes after 120 mins by radioligand binding assay; format: cell membranes
[8] = target: Sodium-dependent dopamine transporter (Rattus norvegicus, UniProt P23977); experiment: Displacement of [3H]WIN 35428 from dopamine transporter in rat striatal membranes after 120 mins by radioligand binding assay; format: cell membranes, Striatum, Membrane
Chain of Sodium-dependent dopamine transporter (P23977 whole entry): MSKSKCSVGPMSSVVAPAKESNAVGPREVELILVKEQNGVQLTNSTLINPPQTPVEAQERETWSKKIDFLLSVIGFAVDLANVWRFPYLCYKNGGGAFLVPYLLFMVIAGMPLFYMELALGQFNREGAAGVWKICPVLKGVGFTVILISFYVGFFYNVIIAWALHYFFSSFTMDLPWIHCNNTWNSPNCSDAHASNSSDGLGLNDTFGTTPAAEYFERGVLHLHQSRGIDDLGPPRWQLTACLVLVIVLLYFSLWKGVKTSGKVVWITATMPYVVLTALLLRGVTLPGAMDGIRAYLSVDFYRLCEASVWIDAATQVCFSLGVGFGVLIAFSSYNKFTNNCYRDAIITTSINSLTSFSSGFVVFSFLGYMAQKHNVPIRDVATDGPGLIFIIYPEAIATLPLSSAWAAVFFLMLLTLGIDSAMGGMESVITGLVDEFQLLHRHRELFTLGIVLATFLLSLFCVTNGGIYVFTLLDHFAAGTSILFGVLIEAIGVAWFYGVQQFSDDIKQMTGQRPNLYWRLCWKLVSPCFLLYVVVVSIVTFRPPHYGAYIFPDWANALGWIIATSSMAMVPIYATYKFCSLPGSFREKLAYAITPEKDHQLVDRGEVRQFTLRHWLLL

| Ki [1] | Ki [2] | Ratio Ki (Rattus norvegicus [3]) | Ki (D(2) dopamine receptor) | Ratio Ki (Rattus norvegicus [4]) | Ki [5] | Ki [6] | Ki [7] | Ki (Glutamate NMDA receptor) | Ki (Opioid receptor) | Ki [8] | SMILES | Activity (Mus musculus) |
| --- | --- | --- | --- | --- | --- | --- | --- | --- | --- | --- | --- | --- |
| 28.5 nM | 166 nM | 5.8 | – | – | – | – | – | – | – | – | CC(=O)c1ccc2c(c1)[nH]c(=O)n2CCCCN1CCN(c2ccc(F)cc2)CC1 | – |
| 0.66 nM | 752 nM | 1140 | > 10000 nM | 83 | > 10000 nM | 54.7 nM | > 1000 nM | > 10000 nM | > 10000 nM | > 1000 nM | CCCn1c(=O)n(CCCCN2CCN(c3ccc(F)cc3)CC2)c2ccccc21 | Dose-dependent effect |
| 2.15 nM | 299 nM | 139 | – | – | – | – | – | – | – | – | CCCCCn1c(=O)n(CCCCN2CCN(c3ccc(F)cc3)CC2)c2ccc(C(C)=O)cc21 | – |
| 1.81 nM | 273 nM | 151 | – | – | – | – | – | – | – | – | CCCn1c(=O)n(CCCCN2CCN(c3ccc(F)cc3)CC2)c2ccc(C(C)=O)cc21 | – |
| 32.5 nM | 988 nM | 30.4 | – | – | – | – | – | – | – | – | CCCCCCCCCCn1c(=O)n(CCCCN2CCN(c3ccc(F)cc3)CC2)c2ccc(C(C)=O)cc21 | – |
| 7.6 nM | 72.3 nM | 9.5 | – | – | – | – | – | – | – | – | CC(=O)c1ccc2c(c1)n(C)c(=O)n2CCCCN1CCN(c2ccc(F)cc2)CC1 | – |
| 18.4 nM | 144 nM | – | – | – | – | – | – | – | – | – | O=c1[nH]c2ccccc2n1CCCCN1CCN(c2ccc(F)cc2)CC1 | – |
| 4.55 nM | 724 nM | 159 | – | – | – | – | – | – | – | – | CCCCCCCCCCn1c(=O)n(CCCCN2CCN(c3ccc(F)cc3)CC2)c2ccccc21 | – |
| 4.27 nM | 2270 nM | 532 | > 1000 nM | – | > 10000 nM | 250 nM | 446 nM | > 10000 nM | > 10000 nM | > 1000 nM | CCCCCn1c(=O)n(CCCCN2CCN(c3ccc(F)cc3)CC2)c2ccccc21 | – |

| SMILES | Ki [1] | Ki [2] | Ratio Ki (Rattus norvegicus [3]) | Ki (D(2) dopamine receptor) | Ratio Ki (Rattus norvegicus [4]) | Ki [5] | Ki [6] | Ki [7] | Ki (Glutamate NMDA receptor) | Ki (Opioid receptor) | Ki [8] | Activity (Mus musculus) |
| --- | --- | --- | --- | --- | --- | --- | --- | --- | --- | --- | --- | --- |
| Cn1c(=O)n(CCCCN2CCN(c3ccc(F)cc3)CC2)c2ccccc21 | 2.05 nM | – | – | – | – | – | – | – | – | – | – | – |

— ChEMBL document CHEMBL4480394, “Benzimidazolone-based selective σ2 receptor ligands: Synthesis and pharmacological evaluation” (Eur J Med Chem, 2019)
